PKA-R2B activ: activates the human PKA-R2B holoenzyme complex; PKA-R2B holoenzyme dissociation, Cy5-IP20 fluorescence polarization; R2B truncated from residue 108, S112A mutant; 0% DMSO only, 100% 113 µM cGMP; P22694+P31323; activation, % at 11.4 µM; 340,000 compounds, 0.079% hits;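 active means activation above a cutoff set at the mean over all compounds plus 3 SD, cut at about 18% in these data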;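 further: higher means more holoenzyme dissociation and a rise in polarization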
Target sequence (P31323 whole entry, looked up, other chains not shown, the tested form may be a part): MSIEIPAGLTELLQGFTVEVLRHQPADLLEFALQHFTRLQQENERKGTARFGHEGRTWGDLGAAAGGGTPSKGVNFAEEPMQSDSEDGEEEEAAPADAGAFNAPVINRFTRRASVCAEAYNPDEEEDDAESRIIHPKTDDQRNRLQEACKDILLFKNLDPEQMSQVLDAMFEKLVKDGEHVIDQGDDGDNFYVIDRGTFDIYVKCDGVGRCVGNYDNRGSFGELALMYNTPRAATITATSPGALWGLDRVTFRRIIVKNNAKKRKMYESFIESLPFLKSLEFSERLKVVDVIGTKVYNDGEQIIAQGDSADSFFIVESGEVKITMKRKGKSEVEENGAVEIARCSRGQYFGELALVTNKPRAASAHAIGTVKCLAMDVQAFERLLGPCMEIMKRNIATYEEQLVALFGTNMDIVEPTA
UCH37 inh: blocks the human deubiquitinase UCH37; 330,000 compounds, 0.33% hits; AID 588478; Q9Y5K5; inhibition, % (test concentration not listed); purified proteasome/UCH37, Ub-AMC cleavage fluorescence;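 active means mean inhibition over replicate wells above about 20%, limit read from the data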;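 further: 0% = compound-free wells with enzyme and 100% = wells lacking proteasome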
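Test system – human UCH37 enzyme supplied as purified proteasome complex · Incubation – 30 min preincubation with enzyme, 25 min cleavage at room temperature · Detection – AMC fluorescence from Ub-AMC cleavage, excitation 355 nm, emission 460 nm · Benchmarks – no-proteasome wells (full inhibition) and compound-free wells (no inhibition)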
PKA-R1A act: activators of PKA-R1A complex; activation, % at 11.4 µM; PKA-R1A dissociation, Cy5-IP20 fluorescence polarization; scaled: DMSO 0%, 113 µM cGMP 100%; 340,000 compounds, 0.083% hits; P00514+P68181;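 active means percent activation above the mean of all tested compounds plus 3 SD, cut at about 19% in these data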;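 further: higher means more PKAc released from R1A so a rise in polarization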
Fh CTSL1 inh: cathepsin L1 inhibition, PFM18AAP counter-screen; recombinant F. hepatica cathepsin L1, Z-Leu-Arg-MCA fluorescence; inhibition, % at 5.96 µM; 300,000 compounds, 0.49% hits;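 active means inhibition above the mean of all tested compounds plus 3 SD, set per screening campaign, cut at about 17% in these data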;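 further: 0% = plate median of test compound wells and 100% = 1 µM Z-Phe-Ala-diazomethylketone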
aDG glyco act: increases alpha dystroglycan glycosylation | activation, % at 10 µM | 360,000 compounds, 0.22% hits | Pro5-aDG cells, alpha-DG glycosylation AlphaScreen (IIH6); 0% Pro5, 100% B10-LARGE cell signal;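 active means activation of at least 8% versus controls, or a plate z-score of at least 8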;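 further: Pro5 are CHO cells carrying HIG-tagged alpha-DG that lacks glycosylation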
Active calls of the source: *; i = inactive; . = no result shown; ! = a repeat was not active. Only some compounds are listed: those with a hit (about 0.94% of all), similar ones and a draw of the others.

SMILES	PKA-R2B activ	UCH37 inh	PKA-R1A act	Fh CTSL1 inh	aDG glyco act
CN1CCN(c2ccc(/C=C3\C(=O)NC(=S)N(c4cccc(Br)c4)C3=O)o2)CC1	2.6	21.1*	5.7	1.1	-0.3
O=C(O)CC1OCC=C2CN3CCC45c6ccccc6NC4C1C2CC35 (configuration not stated)	2.3	.	-8.3	17.8*	0.0
CCN1C(=O)/C(=C/c2ccc3c(c2)CCN3CCCCl)C(=O)NC1=S	-1.1	2.8	-11.0	5.0	-0.1
Cc1[nH]c2ccccc2c1C=NO	.	0.8	.	.	.
O=[N+]([O-])c1ccc(N(CCO)CCO)c2c1no[n+]2[O-]	-2.7	.	0.6	.	-0.2
O=C1/C(=C\c2ccccc2)C2OCC=C3CN4CCC56c7ccccc7N1C5C2C3CC46 (configuration not stated)	-2.9	.	2.6	8.1	0.1
NC(=NN=Cc1ccc(O)cc1O)N[N+](=O)[O-]	.	17.5	.	.	.
NC(=NCCCC(NC(=O)CNC(=O)c1ccccc1)C(=O)O)N[N+](=O)[O-] (configuration not stated)	.	3.7	.	.	.
O=c1[nH]c(O)c(N=Nc2cc([N+](=O)[O-])ccc2O)c(=O)[nH]1	7.3	22.7*	-5.3	10.2	-0.2
CCn1nc(-c2ccccc2)nc2c(=O)n(C)c(=O)nc1-2	10.0	98.7*	8.8	113.5*	-0.3
CCC(C)/C=C(C)/C=C/C1=CC2=C(Cl)C(=O)C(C)(OC(C)=O)C(=O)C2=CO1 (configuration not stated)	11.9	3.3	-1.5	20.6*	0.0
C#C[C@@]1(O)CCC2C3CCC4=CC(=NOCC(=O)NC(C(=O)NC(CC(C)C)C(=O)O)C(C)C)CC[C@]4(C)C3CC[C@@]21C (some centres not stated)	.	1.2	.	.	.
NC(=N[N+](=O)[O-])N1CCN(C(=O)c2ccccc2)CC1	.	2.5	.	.	.
CCOC(=O)c1c(N)n(CCCOC(=O)c2ccco2)c2nc3ccccc3nc12	-5.4	i	-5.6	11.4	14.4*
CC(C)C[C@H]1C(=O)N2CCC[C@H]2[C@]2(O)O[C@](NC(=O)[C@@H]3C=C4c5cccc6[nH]cc(c56)C[C@H]4N(C)C3)(C(C)C)C(=O)N12	-14.6	-11.1	-15.0	33.7*	0.7
CN(CCCCC(=O)C=NO)Cc1ccccc1 (tested in a mixture with another compound)	.	-1.3	.	.	.
CCc1cc(=O)oc2cc(C)cc(OCC(=O)N3CCC(C(=O)O)(c4ccccc4)CC3)c12	9.7	-116.5	0.7	5.4	0.3
O=[N+]([O-])C=C1NCCN1Cc1ccc(Cl)nc1	.	4.7	.	.	.
CC[C@H](C)/C=C(C)/C=C/C1=CC2=C(Cl)C(=O)[C@@](C)(OC(C)=O)C(=O)C2=CO1	-7.7	.	-1.7	0.1	0.1
CCC(CO)NC(=O)C1C=C2c3cccc4[nH]cc(c34)CC2N(C)C1 (configuration not stated)	-7.9	-89.1	-16.2	1.2	0.2
CC12CC[C@H]3[C@@H](CCC4(O)C[C@H](O)CCC34C=NNC(=O)c3ccccc3Cl)C1(O)CCC2C1=CC(=O)OC1 (some centres not stated)	.	-4.3	.	.	.
OCCN(CC#CC(O)(c1ccccc1)C1CCCC1)CCO (configuration not stated)	5.2	32.3*	0.6	-0.5	0.0
CCC12CN3CCN(CC(C3)C1=NO)C2	.	2.0	.	.	.
FC(F)(F)C(=NP(=S)(N1CCOCC1)N1CCOCC1)N1CCOCC1	.	-1.8	.	.	.
CC1Oc2cc3c(-c4c(O)cc(O)c5c(O)c6c(cc45)OC(C)C(C)C6=O)c(O)cc(O)c3c(O)c2C(=O)C1C (configuration not stated)	4.8	39.8*	-1.5	0.8	0.3
SMILES	PKA-R2B activ	UCH37 inh	PKA-R1A act	Fh CTSL1 inh	aDG glyco act
CC(C)c1ccccc1OCC(=O)N1CCCN(C)CC1	0.3	0.0	0.8	18.1*	0.2
CC(C)CC12CN3CCN(CC(C3)C1=NO)C2	.	4.5	.	.	.
COc1ccc(-c2nc3ccccc3c(=O)n2-c2ccc(OC)cc2)cc1	-6.4	3.6	-7.3	-5.2	0.1
COc1nc(NC(C)C)nc(NC(C)C)n1	2.1	30.5*	-2.6	6.8	0.1
COC(=O)C1=C(c2cc3ccccc3o2)C[C@@H]2CC[C@H]1N2C(=O)N1CCOCC1	-5.2	27.2*	2.6	0.7	-0.1
C=CCn1c(O)c(C=Nc2c(C)n(C)n(-c3ccccc3)c2=O)c(=O)[nH]c1=O	-7.9	20.4*	1.0	0.0	-0.1
O=c1c2ccccc2nc(-c2ccccc2)n1-n1cccc1	-1.6	23.7*	0.8	1.5	-0.2
COc1ccc(OC)c(N2C(=O)/C(=C/c3ccco3)C(=O)NC2=S)c1	.	51.8*	.	5.7	.
CC[C@@H](CO)NC(=O)[C@@H]1C=C2c3cccc4c3c(cn4C)C[C@H]2N(C)C1	-0.1	-157.6	-6.7	17.4*!	-0.4
CNC(=O)ON=Cc1nn(C(=O)C(C)(C)C)cc1Br	.	2.6	.	.	.
CN(C)C(=O)Oc1noc2cc(Cl)ccc12	8.0	1.5	-3.7	43.2*	1.9
CCC12CN3CCN(CC(C3)C1=NNC(N)=O)C2	.	-1.0	.	.	.
CCCCC(=NO)c1c[nH]c2ccccc12	.	3.1	.	.	.
Cc1cc(OCC(=O)N2CCC(C(=O)O)(c3ccccc3)CC2)c2c(C)c(C)c(=O)oc2c1	2.8	-130.3	1.8	18.1*	0.0
NC(=N[N+](=O)[O-])N1CCN(C(=O)Oc2ccc([N+](=O)[O-])cc2)CC1	.	-0.3	.	.	.
O=[N+]([O-])c1ccc(N2CCCC2)cc1NN=C1CN2CCC1CC2	.	21.6*	.	.	.
CN1C(=O)/C(=C\c2ccc(N3CCCCC3)o2)C(=O)NC1=S	-3.7	21.8*	-4.5	5.2	-0.3
CC1=NN=C(c2ccc(N)cc2)c2cc3c(cc2C1)OCO3	-8.2	4.2	7.5	38.8*	0.0
NC(=NN=Cc1ccc(-c2ccc(O)c(C(=O)O)c2)o1)N[N+](=O)[O-]	.	21.9*	.	.	.
[Cl][Pt+2][Cl].[NH-]C1CCCCC1[NH-] (configuration not stated)	0.9	0.4	4.6	40.4*	0.4
Cn1c(O)c(C=NC2CCCCC2)c(=O)[nH]c1=S	3.4	21.6*	-3.6	4.1	0.3
CC1(CCl)CN1S(=O)(=O)c1ccccc1 (configuration not stated)	1.1	4.6	-4.2	28.1*	0.1
CCOC(=O)C(=NNc1ccccc1)N1CC1	.	10.3	.	.	.
COC(=O)C1=C(c2ccc3ccccc3c2)C[C@@H]2CC[C@H]1N2C(=O)NC1CCCCC1	-2.3	-1.6	-6.6	.	0.5
COc1ccc(Oc2cc(NC(=O)c3nn(C)cc3[N+](=O)[O-])cc([N+](=O)[O-])c2)cc1	1.4	4.1	-9.2	20.2*	-0.6
O=C(NN=C1CN2CCC1CC2)c1cc2ccccc2cc1O	.	-0.5	.	.	.
